Columns and labels:
[1] = biological target: T1, Integrin alpha-4/beta-1 (Homo sapiens, UniProt P05556+P13612); assay: Inhibition of europium labeled human VCAM1/Fc chimera binding to human VLA-4 alpha-4-beta-1 expressed in Chinese hamster 4B4 cells by fluorimetric assay; assay type: cell-based
[2] = biological target: T1, Integrin alpha-4/beta-1; assay: Inhibition of europium labeled human VCAM1/Fc chimera binding to human VLA-4 alpha-4-beta-1 expressed in Chinese hamster 4B4 cells in presence of 3% HSA by fluorimetric assay; assay type: cell-based
Outline: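 CHO-K1 4B4 cells transfected with human α4 and β1, plated at 3 × 10⁵ cells/mL and cultured 2 days, washed with HEPES pH 7.5 buffer containing Ca, Mg, Mn. Compound plus Eu-labeled human VCAM-1/Fc (final 1 nM), with or without human serum albumin, 60 min at room temperature; washed, Eu time-resolved fluorescence read; duplicates.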

[3] = Drug level in BALB/c mouse serum at 10 mg/kg, po after 15 mins; assay type: ADME, organism-based; parameters: dose 10 mg/kg, route oral; conditions: read-out: Drug uptake
Outline: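 Serum (final 0.01-10%) assayed in the VLA-4/VCAM-1 binding assay, and concentration estimated from a calibration curve of compound spiked into untreated mouse serum.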

[4] = Clearance in Sprague-Dawley rat at 1 mg/kg, iv; assay type: ADME, organism-based; parameters: dose 1 mg/kg, route intravenous; conditions: in vivo
Outline: (§1)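 Male Sprague-Dawley rats (7 weeks), fasted 18 h, four per group. 1 mg/kg oral in 0.5% MC or iv in saline, each with 3 equiv NaOH. Plasma drawn at 0.08 (iv) or 0.25 (po), 0.5, 1, 2 and 6 h; LC/MS/MS quantitation, noncompartmental parameters.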

[5] = Volume of distribution at steady state in Sprague-Dawley rat at 1 mg/kg, iv; assay type: ADME, organism-based; parameters: dose 1 mg/kg, route intravenous; conditions: in vivo, read-out: Vdss; outline: as §1
[6] = Half life in Sprague-Dawley rat at 1 mg/kg, iv; assay type: ADME, organism-based; parameters: dose 1 mg/kg, route intravenous; conditions: in vivo; outline: as §1
[7] = system: Mus musculus; assay: Antiinflammatory activity in Ascaris suum antigen-induced BALB/c AnNCrj mouse asthma model assessed as inhibition of eosinophil infiltration in BAL fluid orally administered twice daily 15 mins before and 8, 24 and 32 hrs after antigen challenge measured 48 hrs after antigen challenge; assay type: functional, organism-based
Outline: (§2)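 Female BALB/c AnNCrj mice given cyclophosphamide 150 mg/kg po (day 0), sensitized ip with Ascaris suum extract plus alum on days 2 and 14, challenged intratracheally day 22. Compound in 0.5% MC/0.03% Tween 80 po 15 min before and 8, 24, 32 h after challenge; BAL at 48 h, eosinophils from total count times Wright-stained differential.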

[8] = system: Mus musculus; assay: Antiinflammatory activity in Ascaris suum antigen-induced BALB/c AnNCrj mouse asthma model assessed as inhibition of eosinophil infiltration in BAL fluid at 5 mg.kg, po bid administered 15 mins before and 8, 24 and 32 hrs after antigen challenge measured 48 hrs after antigen challenge; assay type: functional; outline: as §2
[9] = system: Mus musculus; assay: Toxicity in BALB/c AnNCrj mouse assessed as induction of hepatic injury at 200 mg/kg, po for 2 days; assay type: organism-based; parameters: dose 200 mg/kg, route oral; conditions: in vivo, 48 h
Outline: (§3)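 Mice dosed iv at 50 mg/kg or orally at 25 or 200 (mg/kg)/day for 2 days, then assessed for liver injury.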

[10] = system: Mus musculus; assay: Toxicity in BALB/c AnNCrj mouse assessed as induction of hepatic injury at 50 mg/kg, iv for 2 days; assay type: organism-based; parameters: dose 50 mg/kg, route intravenous; conditions: in vivo, 48 h; outline: as §3
[11] = biological target: Integrin alpha-IIb/beta-3 (Homo sapiens) (UniProt P05106+P08514); assay: Inhibition of integrin alpha2bbeta3 receptor dependent platelet aggregation at 16 uM
Outline: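 Platelet-rich plasma prepared from citrated blood of two volunteers. Compound in DMSO preincubated with PRP for 2 min at 37 °C, then aggregation induced with collagen; aggregation rate followed for 10 min.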

[12] = biological target: Integrin alpha-4/beta-7 (Homo sapiens) (UniProt P13612+P26010); assay: Inhibition of MAdCAM1 binding to integrin alpha4beta7 receptor in human RPMI8866 cells at 16 uM by cell/protein binding assay; assay type: cell-based
Outline: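 RPMI8866 human B cells (α4β7+, β1−) at 1.2 × 10⁶/well in HEPES buffer containing BSA, DTPA, Ca, Mg and Mn, mixed with compound (final 10 μg/mL to 1 ng/mL) and Eu-MAdCAM-1 (final 1 nM) for 1 h at room temperature. Free ligand removed by centrifugation and washing; time-resolved fluorescence measured.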

[13] = system: Cavia porcellus; assay: Inhibition of acetylcholine chloride-induced bronchial hyperesponsiveness in ovalbumin challenged guinea pig asthma model administered orally 1 hr before and 2.5 hrs after antigen challenge; assay type: functional
Outline: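 Hartley guinea pigs (n = 8/group) sensitized with 1% OVA aerosol 10 min/day for 8 days, challenged a week later with 2% OVA aerosol 5 min; metyrapone iv and pyrilamine ip pretreatment. Oral doses 0.8, 2, 5 or 12.5 mg/kg at 1 h before and 2.5 h after challenge. At 22-27.5 h, stepwise ACh aerosol (0.0625-2 mg/mL); PC100ACh from sRaw.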

[14] = system: Mus musculus; assay: Antiinflammatory activity in Ascaris suum antigen-induced BALB/c AnNCrj mouse asthma model assessed as reduction of acetylcholine chloride-induced bronchial hyperesponsiveness at 12.5 mg/kg, bid administered 15 mins before and 8, 24 and 32 hrs after antigen challenge measured 48 hrs after antigen challenge; assay type: functional; parameters: scale not given: the % may be the effect or the level left
Outline: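 Sensitized/challenged BALB/c AnNCrj mice (Ascaris suum, as in the eosinophil model) dosed po in 0.5% MC/0.03% Tween 80 at 15 min before and 8, 24, 32 h after challenge. At 48 h, pentobarbital-anesthetized, tracheotomized, ventilated mice given ACh injection; lung resistance increase measured.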

[15] = Oral bioavailability in Sprague-Dawley rat at 1 mg/kg, po; assay type: ADME, organism-based; conditions: in vivo; outline: as §1
[16] = AUC in Sprague-Dawley rat at 1 mg/kg, po; assay type: ADME, organism-based; parameters: dose 1 mg/kg, route oral; conditions: plasma; outline: as §1
[17] = Cmax in Sprague-Dawley rat at 1 mg/kg, po; assay type: ADME, organism-based; parameters: dose 1 mg/kg, route oral; conditions: in vivo; outline: as §1
[18] = Half life in Sprague-Dawley rat at 1 mg/kg, po; assay type: ADME, organism-based; parameters: dose 1 mg/kg, route oral; conditions: in vivo; outline: as §1
[19] = AUC in Sprague-Dawley rat at 1 mg/kg, iv; assay type: ADME, organism-based; parameters: dose 1 mg/kg, route intravenous; conditions: plasma; outline: as §1
[20] = Oral bioavailability in Beagle dog at 0.5 mg/kg, po; assay type: ADME, organism-based, Canis lupus familiaris; conditions: in vivo
Outline: (§4)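 Male beagle dogs (10-12 kg), fasted 18 h, three per group; cassette dosing 0.5 mg/kg in 0.5% MC with 3 equiv NaOH (po) or saline with 3 equiv NaOH (iv). Blood taken 0.08 (iv) or 0.25 (po) to 24 h, fed after 4 h; plasma assayed by LC/MS/MS, noncompartmental analysis.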

[21] = AUC in Beagle dog at 0.5 mg/kg, po; assay type: ADME, organism-based, Canis lupus familiaris; parameters: dose 0.5 mg/kg, route oral; conditions: plasma; outline: as §4
[22] = Cmax in Beagle dog at 0.5 mg/kg, po; assay type: ADME, organism-based, Canis lupus familiaris; parameters: dose 0.5 mg/kg, route oral; conditions: in vivo; outline: as §4
[23] = Half life in Beagle dog at 0.5 mg/kg, po; assay type: ADME, organism-based, Canis lupus familiaris; parameters: dose 0.5 mg/kg, route oral; conditions: in vivo; outline: as §4
[24] = AUC in Beagle dog at 0.5 mg/kg, iv; assay type: ADME, organism-based, Canis lupus familiaris; parameters: dose 0.5 mg/kg, route intravenous; conditions: plasma; outline: as §4
[25] = Clearance in Beagle dog at 0.5 mg/kg, iv; assay type: ADME, organism-based, Canis lupus familiaris; parameters: dose 0.5 mg/kg, route intravenous; conditions: in vivo; outline: as §4
[26] = Volume of distribution at steady state in Beagle dog at 0.5 mg/kg, iv; assay type: ADME, organism-based, Canis lupus familiaris; parameters: dose 0.5 mg/kg, route intravenous; conditions: in vivo, read-out: Vdss; outline: as §4
[27] = Half life in Beagle dog at 0.5 mg/kg, iv; assay type: ADME, organism-based, Canis lupus familiaris; parameters: dose 0.5 mg/kg, route intravenous; conditions: in vivo; outline: as §4
[28] = Oral bioavailability in cynomolgus monkey at 0.5 mg/kg, po; assay type: ADME, organism-based, Macaca fascicularis; conditions: in vivo
Outline: (§5)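 Female cynomolgus monkeys (3.5-4 kg), fasted 18 h, three per group. Dose 0.5 mg/kg, oral as suspension in 0.5% MC or iv in saline with 3 equiv NaOH. Blood sampled from 0.08 (iv) or 0.25 (po) up to 24 h, food after 4 h; plasma LC/MS/MS, noncompartmental analysis.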

[29] = AUC in cynomolgus monkey at 0.5 mg/kg, po; assay type: ADME, organism-based, Macaca fascicularis; parameters: dose 0.5 mg/kg, route oral; conditions: plasma; outline: as §5
[30] = Cmax in cynomolgus monkey at 0.5 mg/kg, po; assay type: ADME, organism-based, Macaca fascicularis; parameters: dose 0.5 mg/kg, route oral; conditions: in vivo; outline: as §5
[31] = Half life in cynomolgus monkey at 0.5 mg/kg, po; assay type: ADME, organism-based, Macaca fascicularis; parameters: dose 0.5 mg/kg, route oral; conditions: in vivo; outline: as §5
[32] = AUC in cynomolgus monkey at 0.5 mg/kg, iv; assay type: ADME, organism-based, Macaca fascicularis; parameters: dose 0.5 mg/kg, route intravenous; conditions: plasma; outline: as §5
[33] = Clearance in cynomolgus monkey at 0.5 mg/kg, iv; assay type: ADME, organism-based, Macaca fascicularis; parameters: dose 0.5 mg/kg, route intravenous; conditions: in vivo; outline: as §5
[34] = Volume of distribution at steady state in cynomolgus monkey at 0.5 mg/kg, iv; assay type: ADME, organism-based, Macaca fascicularis; parameters: dose 0.5 mg/kg, route intravenous; conditions: in vivo, read-out: Vdss; outline: as §5
[35] = Half life in cynomolgus monkey at 0.5 mg/kg, iv; assay type: ADME, organism-based, Macaca fascicularis; parameters: dose 0.5 mg/kg, route intravenous; conditions: in vivo; outline: as §5
[36] = biological target: Intercellular adhesion molecule (ICAM-1), Integrin alpha-L/beta-2 (Homo sapiens) (UniProt P20701+P05362+P05107); assay: Inhibition of europium labeled human ICAM1 binding to human integrin alphaLbeta2 receptor at 162 uM by protein/protein binding assay; assay type: protein-complex assay
Outline: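 Membrane-bound human LFA-1 immobilized at 1 μg/mL overnight at 4 °C, then blocked with BSA. Compound added with 2 nM Eu-labeled human ICAM-1 D1D5-IgG in 5% DMSO and bound for 2 h at room temperature; plates washed and Eu fluorescence read by time-resolved fluorometry.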

T1 sequence (P05556 whole entry): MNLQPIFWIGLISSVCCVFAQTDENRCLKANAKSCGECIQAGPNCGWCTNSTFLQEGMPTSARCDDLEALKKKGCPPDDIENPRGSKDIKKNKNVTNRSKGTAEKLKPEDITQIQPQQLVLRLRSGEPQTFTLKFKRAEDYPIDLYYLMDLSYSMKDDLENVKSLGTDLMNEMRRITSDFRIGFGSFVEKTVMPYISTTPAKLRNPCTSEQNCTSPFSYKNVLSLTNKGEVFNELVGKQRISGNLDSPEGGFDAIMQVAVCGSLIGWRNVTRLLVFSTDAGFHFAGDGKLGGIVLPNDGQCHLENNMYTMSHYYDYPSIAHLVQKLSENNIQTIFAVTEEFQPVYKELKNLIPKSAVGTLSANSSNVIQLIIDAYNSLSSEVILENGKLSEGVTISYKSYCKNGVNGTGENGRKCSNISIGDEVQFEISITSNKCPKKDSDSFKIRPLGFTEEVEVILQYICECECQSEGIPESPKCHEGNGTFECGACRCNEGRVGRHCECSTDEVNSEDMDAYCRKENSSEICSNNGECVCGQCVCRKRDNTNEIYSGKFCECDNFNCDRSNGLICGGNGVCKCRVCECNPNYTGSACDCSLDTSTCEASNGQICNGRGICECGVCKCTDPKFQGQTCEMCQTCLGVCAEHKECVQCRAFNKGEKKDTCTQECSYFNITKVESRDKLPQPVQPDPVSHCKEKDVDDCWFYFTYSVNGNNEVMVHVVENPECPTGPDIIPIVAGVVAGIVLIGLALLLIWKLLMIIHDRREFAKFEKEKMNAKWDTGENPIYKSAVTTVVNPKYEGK
T1 sequence (P13612 whole entry): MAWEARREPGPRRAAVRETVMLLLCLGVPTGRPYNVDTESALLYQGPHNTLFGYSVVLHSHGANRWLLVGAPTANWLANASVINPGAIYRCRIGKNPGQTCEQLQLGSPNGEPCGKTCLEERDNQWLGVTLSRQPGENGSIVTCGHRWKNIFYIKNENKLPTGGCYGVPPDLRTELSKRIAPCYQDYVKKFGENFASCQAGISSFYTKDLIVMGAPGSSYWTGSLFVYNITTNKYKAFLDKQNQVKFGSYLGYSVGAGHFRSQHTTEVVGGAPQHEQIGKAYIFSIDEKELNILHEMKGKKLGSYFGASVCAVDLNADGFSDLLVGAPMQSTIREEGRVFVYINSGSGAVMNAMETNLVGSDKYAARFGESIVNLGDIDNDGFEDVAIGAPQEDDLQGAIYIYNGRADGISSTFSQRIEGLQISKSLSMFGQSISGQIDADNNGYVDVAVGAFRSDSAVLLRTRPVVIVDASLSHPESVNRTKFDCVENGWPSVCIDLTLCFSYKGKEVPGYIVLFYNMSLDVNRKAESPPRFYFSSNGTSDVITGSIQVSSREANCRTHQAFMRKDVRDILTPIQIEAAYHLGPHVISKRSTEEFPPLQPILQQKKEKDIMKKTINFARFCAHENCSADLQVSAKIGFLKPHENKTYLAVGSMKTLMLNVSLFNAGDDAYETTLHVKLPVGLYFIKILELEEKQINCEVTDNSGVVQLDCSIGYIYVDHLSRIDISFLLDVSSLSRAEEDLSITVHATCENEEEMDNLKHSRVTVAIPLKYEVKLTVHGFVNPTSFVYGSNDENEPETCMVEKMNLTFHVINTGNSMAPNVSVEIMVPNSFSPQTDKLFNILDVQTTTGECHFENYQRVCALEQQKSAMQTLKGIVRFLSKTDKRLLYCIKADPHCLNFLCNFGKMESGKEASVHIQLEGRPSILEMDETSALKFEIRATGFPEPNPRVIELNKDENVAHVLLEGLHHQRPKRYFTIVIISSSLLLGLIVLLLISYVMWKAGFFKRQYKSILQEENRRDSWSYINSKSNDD

IC50 [1]: 5.4 nM
IC50 [2]: 93 nM
concentration at 0.25 h [3]: 6150 ng/mL
clearance [4]: 19.3 mL/min/kg
Vd [5]: 1.22 L/kg
half-life [6]: 1 h
inhibition [11]: 10%
inhibition [12]: 41%
bioavailability [15]: > 100%
AUC [16]: 975 ng·h/mL
Cmax [17]: 385 ng/mL
half-life [18]: 1.5 h
AUC [19]: 865 ng·h/mL
bioavailability [20]: 91%
AUC [21]: 6090 ng·h/mL
Cmax [22]: 1590 ng/mL
half-life [23]: 2 h
AUC [24]: 6710 ng·h/mL
clearance [25]: 1.7 mL/min/kg
Vd [26]: 0.164 L/kg
half-life [27]: 2.1 h
bioavailability [28]: 68%
AUC [29]: 3480 ng·h/mL
Cmax [30]: 431 ng/mL
half-life [31]: 5.5 h
AUC [32]: 5140 ng·h/mL
clearance [33]: 1.8 mL/min/kg
Vd [34]: 0.223 L/kg
half-life [35]: 6.3 h
inhibition [36]: 9%
Structure (SMILES): CO[C@H]1C[C@@H](CO[C@H]2CC[C@H](C(=O)O)CC2)N(C(=O)Cc2cc(Cl)c(NC(=O)c3cn(C)c4ccccc34)cc2Cl)C1
Activity [7]: Dose-dependent effect
inhibition (INH) [8]: 53%
Activity [9]: Non-toxic
Activity [10]: Non-toxic
Activity [13]: Dose-dependent effect
ED50 ([13]; po, read-out: ID50 (the source's name)): 3 mg/kg
Activity [14]: 83%

— ChEMBL document CHEMBL1154693, “Discovery of trans-4-[1-[[2,5-Dichloro-4-(1-methyl-3-indolylcarboxamido)phenyl]acetyl]-(4S)-methoxy-(2S)-pyrrolidinylmethoxy]cyclohexanecarboxylic acid: an orally active, selective very late antigen-4 antagonist” (J Med Chem, 2009)
